In the library only some 3.6% were active in any assay of this set; here they are far more common.
HSF1 activator = increases HSF-1 driven luciferase reporter signal | NIH3T3-HGL HSF-1 luciferase reporter, MG132, 8 h; 100% = twice DMSO control signal | activation, % at 9 µM | 300,000 compounds, 1.7% hits | AID 504408;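 active means mean replicate activation of at least 50% with a set share of replicates each reaching 50%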
SR-BI DiI-HDL act = SR-BI HDL lipid transfer activation. AID 504775. 320,000 compounds, 0.096% hits. activation, % at 12.5 µM. CHO ldlA[mSR-BI] cells, DiI-HDL uptake fluorescence, 3 h; 100 = double the neutral-control signal;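 active means mean replicate activation of at least 60% and every replicate at or above 60%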
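Material: SR-BI-overexpressing, LDLR-lacking CHO cells; schedule: compound exposure 3 h, 37 °C; reagent: DiI-labelled HDL at 10 µg/mL final; technique: bottom-read fluorescence, 550/595 nm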
SR-BI HDL uptake = blocks mouse SR-BI lipid uptake from DiI-HDL; AID 488896; Q61009; ldlA[mSR-BI] CHO cells, DiI-HDL uptake fluorescence, 3 h; 320,000 compounds, 0.96% hits; inhibition, % at 12.5 µM;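 active means mean replicate inhibition of at least 70% and a set share of replicates each scoring 70 or more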
Target sequence (Q61009 whole entry, looked up): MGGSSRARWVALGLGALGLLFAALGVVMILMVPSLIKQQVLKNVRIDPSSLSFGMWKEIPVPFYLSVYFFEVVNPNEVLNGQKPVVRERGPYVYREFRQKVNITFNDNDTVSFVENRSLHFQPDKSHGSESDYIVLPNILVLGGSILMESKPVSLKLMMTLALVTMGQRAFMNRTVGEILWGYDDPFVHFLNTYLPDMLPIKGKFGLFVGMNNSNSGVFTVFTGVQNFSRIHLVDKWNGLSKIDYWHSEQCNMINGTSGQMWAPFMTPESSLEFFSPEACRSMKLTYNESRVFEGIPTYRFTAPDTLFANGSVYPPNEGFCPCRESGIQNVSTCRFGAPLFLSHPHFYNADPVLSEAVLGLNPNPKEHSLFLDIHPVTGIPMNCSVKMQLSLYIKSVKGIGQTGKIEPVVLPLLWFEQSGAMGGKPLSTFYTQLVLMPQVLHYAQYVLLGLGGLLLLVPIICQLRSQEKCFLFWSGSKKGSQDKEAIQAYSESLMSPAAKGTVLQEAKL
Wnt bcat act = activates Wnt/beta-catenin signaling in a reporter cell assay; 300,000 compounds, 1.2% hits; AID 743398; activator, plate reader; activation, % at 9.35 µM; in the data active means activation above about 30%, passing the limit was not always enough
MITF TRPM1 HTS = activators of MITF-driven TRPM1 promoter activity in SK-MEL-5 cells | SK-MEL-5 TRPM1-promoter luciferase, 24 h; % of positive control, neutral wells = 0 | activation, % at 12.5 µM | 300,000 compounds, 0.75% hits;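 active means mean activation of at least 80% with every replicate also reaching 80%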
A number is an active result; – = inactive; · = not tested or not shown.

SMILES	HSF1 activator	SR-BI DiI-HDL act	SR-BI HDL uptake	Wnt bcat act	MITF TRPM1 HTS
Nc1nonc1-n1nnc(C(=O)N/N=C/c2ccc(OCc3ccccc3F)cc2)c1CN1CCCCC1	–	–	–	–	83.7
Nc1ccc(Sc2cnn(-c3ccccc3)c(=O)c2Cl)cc1	57	–	–	·	–
O=C(COc1ccc(F)cc1)Nc1ccc2c(c1)OCCO2	–	–	–	38	–
O=[N+]([O-])c1cccc(-c2nc(-c3cccs3)c(-c3cccs3)[nH]2)c1	–	–	90.9	–	–
O=C(NCC(O)c1nc2ccccc2[nH]1)c1cc2ccccc2[nH]1 (configuration not stated)	·	·	·	–	·
CCOC(=O)COn1c2c(c3c4no[n+]([O-])c4ccc31)CCCC2	–	–	–	–	–
CCC(=O)OCC(=O)Nc1ccc2c(c1)OCO2	–	–	–	–	–
O=C(c1ccc(C(F)(F)F)cc1)n1ccc(-c2cccs2)n1	–	–	–	42	–
O=C1C(NS(=O)(=O)c2cccs2)=C(N2CCN(c3cccc(Cl)c3)CC2)C(=O)c2ccccc21	–	–	81	·	–
Cc1ccccc1C(=O)N1[C@@H](C(C)C)COc2cc(Br)ccc2S1(=O)=O	·	–	–	–	–
CC(C)(C)c1csc(NC(=O)c2cccs2)n1	55	–	–	·	–
COc1ccc(N2C(=O)CC(Nc3cccc([N+](=O)[O-])c3)C2=O)cc1 (configuration not stated)	–	·	·	–	–
Cc1ccc(Nc2nc3ccccc3nc2Nc2c(C)n(C)n(-c3ccccc3)c2=O)cc1	–	–	92	–	–
CC(=O)N1C[C@@H](CO)[C@@H](N(C)C(=O)Nc2cccc3ccccc23)C[C@H]1c1ccccc1	·	·	·	–	·
CCOC(=O)C1CCCN(CC(=O)Nc2c(C(=O)OC)[nH]c3ccc(C)cc23)C1 (configuration not stated)	–	–	–	·	·
CN(C)CCC1(c2ccccc2)CCN(C)C1=O (configuration not stated)	·	·	·	–	·
Cc1cc(/C=C(\C#N)C(=O)NCc2ccco2)c(C)n1-c1cccnc1	–	–	–	–	–
COc1ccc(N(CC(=O)NC2CC3CCC2C3)S(=O)(=O)c2ccccc2)cc1OC (configuration not stated)	–	·	·	–	–
COc1cc(C)ccc1OCC(=O)Nc1ccc2c(c1)OCO2	·	·	–	48	–
Nc1c(-c2ccc(Cl)cc2)cnn1-c1cccc(C(F)(F)F)c1	–	–	77	–	–
COC(=O)[C@H]1C[C@H](OC(=O)Nc2c(C)noc2C)[C@@]2(O)CN(S(=O)(=O)c3ccc(C)cc3)CC2[C@H]1C(=O)OC (some centres not stated)	·	·	·	–	·
C/C(=N\N=C(/N)c1nonc1N)c1ccc2c(c1)OCO2	101	–	–	–	·
Cc1nnc(N/N=C/c2ccc(Br)cc2)n1N	52.5	–	–	–	–
COc1ccc2nc(Nc3nc(C)c(C(C)=O)s3)sc2c1	–	–	–	56	–
C[C@@H]1CCCCO[C@@H](CN(C)Cc2ccc(C(F)(F)F)cc2)[C@@H](C)CN([C@H](C)CO)C(=O)c2cc(N(C)C)ccc2O1	·	·	·	–	·
SMILES	HSF1 activator	SR-BI DiI-HDL act	SR-BI HDL uptake	Wnt bcat act	MITF TRPM1 HTS
CC(=O)N1CCN(Cc2nc(C(c3ccccc3)c3ccccc3)no2)CC1	–	–	–	–	–
CC1C=Cc2ccccc2N1C(=O)c1ccccc1 (configuration not stated)	–	–	–	–	–
C[C@@H]1CN([C@H](C)CO)C(=O)CCCn2cc(nn2)CO[C@H]1CN(C)S(=O)(=O)c1ccc(-c2ccccc2)cc1	·	·	·	–	·
COc1ccc(C2NC(=S)N(Cc3ccc(Cl)cc3)C(C)=C2C(C)=O)cc1 (configuration not stated)	·	·	·	–	·
COc1ccc(C(=O)N2CCCCC2c2cc(C(=O)NCc3ccccc3)no2)cc1 (configuration not stated)	·	·	·	–	·
N#CC1c2ccccc2-c2ccccc2N1C(=O)c1ccccc1 (configuration not stated)	·	·	·	–	·
Cc1cccc2sc(NNC(=O)c3cc(-c4cccs4)nc4ccccc34)nc12	–	–	72	–	–
COc1ccc(N/C=C/C(=O)c2ccc(Cl)cc2)cc1	–	–	–	·	106.3
CCc1sc(C(=O)N2CCc3ccccc32)cc1C	–	–	–	39.2	–
Cc1cccc(N2CCN(C(=O)C3CCN(c4ncnc5c4nc4n5CCCCC4)CC3)CC2)c1C	–	–	74	–	–
COc1cccc(C(=O)NC2=NCCS2)c1	–	–	–	44	·
Cc1cc(C)cc(C(O)c2ncc(-c3ccc4ccccc4c3)[nH]2)c1 (configuration not stated)	·	·	·	–	·
